Experimental data pooled from the literature.
Protocols differ between the studies behind these lines.
Target: Angiopoietin-1 receptor (TEK, Homo sapiens, UniProt Q02763)

Nc1ncc(-c2nc(N3CCOCC3)nc(N3CCOCC3)n2)c(C(F)F)n1  remaining binding (cell-free assay; competition with immobilised ligand; 10 µM): 99%
COCc1c(-c2cc3cc(C)cc(OC)c3s2)c2c(N)ncnn2c1CN1CCNC(=O)C1  inhibition (cell-free assay; competition with immobilised ligand; 1 µM): 89%
CC(C)(C)c1cc(C=C(C#N)C#N)cc(Br)c1O  remaining activity (enzyme activity; inhibitor; 0.5 µM): 97.9%
Cn1cc(-c2cc(F)cc(N3CCn4c(cc5c4CCCC5)C3=O)c2CO)cc(Nc2ccc(N3CCN(C4COC4)CC3)cn2)c1=O  inhibition (enzyme activity; inhibitor; 0.1 µM): 7%
Cn1cncc1[C@@](O)(COc1ccc(C#N)cc1-c1ccc(OC(F)(F)F)cc1)c1ccc(C#N)cc1  remaining binding (cell-free assay; competition with immobilised ligand; 1 µM): 92%
O=c1[nH]c2ccccc2n1C1CCN(Cc2ccc(-c3[nH]c4cc5ncnc5cc4nc3-c3ccccc3)cc2)CC1  remaining signal (cell-free assay; 0.5 µM): 102%
COc1cc(Nc2ncc(F)c(Nc3ccc4c(n3)NC(=O)C(C)(C)O4)n2)cc(OC)c1OC  inhibition (binding; 10 µM): 94%
COc1ncccc1-c1cnn2ccc(N3CCN(C(=O)OC(C)C)CC3)nc12  remaining binding (binding; competition with immobilised ligand; 1 µM): 98%
O=C(NCc1ncc(C(F)(F)F)cc1Cl)c1ccc2c(c1)C1(CCS(=O)(=O)CC1)[C@@H](C1CC1)N2S(=O)(=O)c1ccc(F)cc1  remaining binding (cell-free assay; competition with immobilised ligand; 1 µM): 96%
Cc1nn(C)cc1-c1nc2c(N3CCN(Cc4ccc(Cl)cc4)CC3)c(Cl)cnc2[nH]1  remaining binding (binding; competition with immobilised ligand; 1 µM): 56%
